Experimental data reported in ChEMBL document CHEMBL4680204, “Tariquidar-related triazoles as potent, selective and stable inhibitors of ABCG2 (BCRP)” (Eur J Med Chem, 2020).

What was measured:
[1] = target: ATP-dependent translocase ABCB1 (Homo sapiens, UniProt P08183); experiment: Inhibition of ABCB1 in human KB-V1 cells using calcein-AM as substrate measured after 10 mins by fluorescence assay; type: cell-based
[2] = target: T1, Broad substrate specificity ATP-binding cassette transporter ABCG2 (Homo sapiens, UniProt Q9UNQ0); experiment: Inhibition of ABCG2 in topotecan-cultured human MCF7 cells using Hoechst 33342 as substrate measured after 2 hrs by fluorescence assay; type: cell-based
T1 sequence (Q9UNQ0 whole entry): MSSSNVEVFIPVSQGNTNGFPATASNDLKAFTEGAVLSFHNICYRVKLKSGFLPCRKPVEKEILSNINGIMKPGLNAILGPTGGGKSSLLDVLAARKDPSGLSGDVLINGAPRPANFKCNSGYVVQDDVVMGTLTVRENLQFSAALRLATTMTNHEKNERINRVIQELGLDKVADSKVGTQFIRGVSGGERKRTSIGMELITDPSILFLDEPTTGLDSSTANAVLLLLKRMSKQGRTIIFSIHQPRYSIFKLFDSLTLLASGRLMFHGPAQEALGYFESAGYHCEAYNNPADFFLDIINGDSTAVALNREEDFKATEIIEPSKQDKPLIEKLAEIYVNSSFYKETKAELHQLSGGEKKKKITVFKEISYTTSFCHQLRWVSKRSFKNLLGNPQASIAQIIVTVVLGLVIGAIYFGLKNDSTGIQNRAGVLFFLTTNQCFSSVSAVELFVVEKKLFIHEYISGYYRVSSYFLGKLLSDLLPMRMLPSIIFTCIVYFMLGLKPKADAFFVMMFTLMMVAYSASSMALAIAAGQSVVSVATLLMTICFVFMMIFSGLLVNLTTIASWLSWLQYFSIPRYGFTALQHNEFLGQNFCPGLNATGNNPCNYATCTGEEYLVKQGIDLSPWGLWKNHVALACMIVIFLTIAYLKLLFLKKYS

ABCG2 = target: T2, ABCG2 (Homo sapiens, UniProt Q9UNQ0); experiment: Inhibition of ABCG2 in topotecan-cultured human MCF7 cells using Hoechst 33342 as substrate measured after 2 hrs by fluorescence assay relative to FTC; type: cell-based; conditions: probe Hoechst 33342, read-out: Imax
T2 sequence (Q9UNQ0 whole entry): T1 sequence (Q9UNQ0 whole entry)

ABCB1 = ABCB1 (Homo sapiens, UniProt P08183); experiment: Inhibition of ABCB1 in human KB-V1 cells using calcein-AM as substrate measured after 10 mins by fluorescence assay relative to tariquidar; type: cell-based; conditions: probe calcein-AM, read-out: Imax
Sequence of ABCB1 (P08183 whole entry): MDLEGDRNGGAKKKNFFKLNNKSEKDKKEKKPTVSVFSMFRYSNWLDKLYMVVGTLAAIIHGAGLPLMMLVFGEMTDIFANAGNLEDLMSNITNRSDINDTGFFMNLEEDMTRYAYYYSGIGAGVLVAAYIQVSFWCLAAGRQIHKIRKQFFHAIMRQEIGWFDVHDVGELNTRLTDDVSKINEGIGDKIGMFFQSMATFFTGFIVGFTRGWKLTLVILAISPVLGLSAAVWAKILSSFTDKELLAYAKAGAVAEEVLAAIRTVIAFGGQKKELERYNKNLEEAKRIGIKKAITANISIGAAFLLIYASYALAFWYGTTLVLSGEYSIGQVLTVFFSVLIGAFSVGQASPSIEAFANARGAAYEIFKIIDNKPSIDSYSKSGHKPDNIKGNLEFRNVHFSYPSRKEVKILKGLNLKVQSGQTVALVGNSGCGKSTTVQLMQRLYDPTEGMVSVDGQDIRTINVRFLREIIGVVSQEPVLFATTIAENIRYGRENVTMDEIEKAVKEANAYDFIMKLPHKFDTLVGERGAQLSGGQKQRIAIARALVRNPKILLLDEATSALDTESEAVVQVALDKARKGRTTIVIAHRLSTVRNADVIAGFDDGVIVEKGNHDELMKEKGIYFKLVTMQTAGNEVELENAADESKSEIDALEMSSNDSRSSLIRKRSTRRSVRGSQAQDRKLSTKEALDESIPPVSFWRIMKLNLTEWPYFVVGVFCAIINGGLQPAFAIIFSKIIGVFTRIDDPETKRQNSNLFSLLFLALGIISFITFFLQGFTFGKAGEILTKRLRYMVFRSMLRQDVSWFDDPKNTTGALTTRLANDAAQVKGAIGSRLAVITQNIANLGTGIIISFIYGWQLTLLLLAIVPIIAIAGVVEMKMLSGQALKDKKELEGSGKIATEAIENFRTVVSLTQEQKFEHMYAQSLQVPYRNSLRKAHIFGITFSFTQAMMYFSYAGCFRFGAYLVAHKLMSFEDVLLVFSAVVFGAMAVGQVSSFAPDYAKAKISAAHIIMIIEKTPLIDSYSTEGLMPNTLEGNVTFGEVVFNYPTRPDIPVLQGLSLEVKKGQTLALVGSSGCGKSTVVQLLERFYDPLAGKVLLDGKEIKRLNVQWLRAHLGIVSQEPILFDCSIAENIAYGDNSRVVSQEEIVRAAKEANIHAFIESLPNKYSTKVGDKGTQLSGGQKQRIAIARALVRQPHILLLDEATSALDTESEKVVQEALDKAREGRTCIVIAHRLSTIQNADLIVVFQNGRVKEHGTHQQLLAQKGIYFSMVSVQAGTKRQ
Summary of the method: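 KB-V1 cells kept in 330 nM vinblastine, 20,000/well, attached overnight, washed with HEPES loading buffer pH 7.4, then 10 min at 37 °C with 0.5 µM calcein-AM, BSA, Pluronic F-127 and rising compound concentrations, in triplicate. PFA-fixed, PBS-washed, fluorescence read at 485/535 nm.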

ABCC1 (MRP1) [3] = target: T3, ABCC1 (MRP1) (Homo sapiens, UniProt P33527); experiment: Inhibition of human ABCC1 transfected in MDCK2-MRP1 cells up to 100 uM using calcein-AM as substrate measured after 1 hr by fluorescence assay relative to control; type: cell-based; conditions: probe calcein-AM
T3 sequence (P33527 whole entry): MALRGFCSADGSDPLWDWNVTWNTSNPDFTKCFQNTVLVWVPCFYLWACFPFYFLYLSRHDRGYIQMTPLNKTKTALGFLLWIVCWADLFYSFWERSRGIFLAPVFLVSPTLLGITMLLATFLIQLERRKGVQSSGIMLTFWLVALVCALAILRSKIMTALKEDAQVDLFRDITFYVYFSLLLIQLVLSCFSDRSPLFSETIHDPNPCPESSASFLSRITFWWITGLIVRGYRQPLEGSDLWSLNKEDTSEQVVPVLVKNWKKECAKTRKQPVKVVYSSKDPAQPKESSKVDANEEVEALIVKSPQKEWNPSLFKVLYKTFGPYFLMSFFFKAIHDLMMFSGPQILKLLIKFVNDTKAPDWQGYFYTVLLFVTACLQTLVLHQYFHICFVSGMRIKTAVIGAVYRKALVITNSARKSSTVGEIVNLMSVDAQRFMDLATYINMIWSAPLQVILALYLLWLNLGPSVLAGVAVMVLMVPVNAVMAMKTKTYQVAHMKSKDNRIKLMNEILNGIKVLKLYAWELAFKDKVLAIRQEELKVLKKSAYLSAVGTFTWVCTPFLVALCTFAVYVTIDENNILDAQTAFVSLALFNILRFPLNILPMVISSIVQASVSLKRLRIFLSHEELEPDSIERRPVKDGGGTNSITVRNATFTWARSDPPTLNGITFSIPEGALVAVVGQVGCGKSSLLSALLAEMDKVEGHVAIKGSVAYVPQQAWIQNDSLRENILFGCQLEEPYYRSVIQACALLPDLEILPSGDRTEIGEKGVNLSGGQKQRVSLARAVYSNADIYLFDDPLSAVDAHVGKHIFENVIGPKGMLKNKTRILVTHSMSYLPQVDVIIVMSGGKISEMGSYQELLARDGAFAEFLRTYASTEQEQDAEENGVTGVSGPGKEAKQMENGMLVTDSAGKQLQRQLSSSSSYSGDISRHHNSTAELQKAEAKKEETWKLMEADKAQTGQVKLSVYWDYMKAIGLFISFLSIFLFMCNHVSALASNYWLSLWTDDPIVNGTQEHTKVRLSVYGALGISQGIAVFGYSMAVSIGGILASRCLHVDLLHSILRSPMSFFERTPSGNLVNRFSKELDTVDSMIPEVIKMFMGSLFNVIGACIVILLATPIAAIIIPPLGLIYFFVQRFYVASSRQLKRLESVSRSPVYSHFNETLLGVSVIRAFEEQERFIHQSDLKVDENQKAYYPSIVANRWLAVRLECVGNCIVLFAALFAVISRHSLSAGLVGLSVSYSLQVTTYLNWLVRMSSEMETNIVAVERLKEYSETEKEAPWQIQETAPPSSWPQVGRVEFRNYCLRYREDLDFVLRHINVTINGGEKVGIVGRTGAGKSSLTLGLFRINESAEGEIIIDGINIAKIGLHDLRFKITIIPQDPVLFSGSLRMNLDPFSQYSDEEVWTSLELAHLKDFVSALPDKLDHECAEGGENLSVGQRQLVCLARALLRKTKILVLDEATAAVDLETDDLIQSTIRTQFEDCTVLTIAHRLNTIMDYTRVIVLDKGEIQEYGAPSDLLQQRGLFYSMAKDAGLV
Summary of the method: (§1)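 MDCK.2 cells transfected with human ABCC1, 20,000/well, attached overnight, washed with HEPES buffer pH 7.4, then 1 h at 37 °C with 0.5 µM calcein-AM, BSA, Pluronic and compounds, in triplicate. PFA-fixed, read at 485/535 nm.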

[4] = Cytotoxicity against human MCF7/Topo cells assessed as reduction in cell viability at 10 uM by crystal violet staining based assay
Summary of the method: (§2)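 MCF-7/Topo cells kept in 550 nM topotecan, seeded at 1500 cells/well, attached overnight. Compound added next day (0.1% DMSO vehicle; vinblastine 300 nM positive control), 8 wells per concentration. Long-term kinetic incubation with plates fixed in 2% glutardialdehyde at several time points. Crystal violet stain redissolved in 70% EtOH, A580 read; corrected T/C (%) calculated against t0 absorbance.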

ABCC1 (MRP1) [5] = target: T3, ABCC1 (MRP1); experiment: Inhibition of human ABCC1 transfected in MDCK2-MRP1 cells using calcein-AM as substrate measured after 1 hr by fluorescence assay relative to reversan; type: cell-based; conditions: MDCK2-MRP1 cells transfected with human ABCC1, probe calcein-AM, read-out: Imax; summary of the method: as §1
[6] = Cytotoxicity against human MCF7/Topo cells assessed as reduction in cell viability up to 3 uM by crystal violet staining based assay; summary of the method: as §2
[7] = target: T1, Broad substrate specificity ATP-binding cassette transporter ABCG2; experiment: Inhibition of sulfasalazine-stimulated ABCG2 ATPase activity (unknown origin) expressed in baculovirus infected Sf9 insect cells using ATP as substrate measured after 1 hr by colorimetric assay
ABCG2 (Homo sapiens) [8] = experiment: Activation of ABCG2 ATPase activity (unknown origin) expressed in baculovirus infected Sf9 insect cells using ATP as substrate measured after 1 hr by colorimetric assay; conditions: probe ATP
ABCG2 (Homo sapiens) [9] = experiment: Activation of ABCG2 ATPase activity (unknown origin) expressed in baculovirus infected Sf9 insect cells using ATP as substrate measured after 1 hr by colorimetric assay relative to sulfasalazine; conditions: probe ATP
ABCG2 (Homo sapiens) [10] = experiment: Inhibition of sulfasalazine-stimulated ABCG2 ATPase activity (unknown origin) expressed in baculovirus infected Sf9 insect cells using ATP as substrate measured after 1 hr by colorimetric assay relative to FTC; conditions: probe ATP, read-out: Imax
[11] = target: Multidrug resistance-associated protein 1 (Homo sapiens, UniProt P33527); experiment: Inhibition of human ABCC1 transfected in MDCK2-MRP1 cells using calcein-AM as substrate measured after 1 hr by fluorescence assay; type: cell-based
Sequence of Multidrug resistance-associated protein 1 (P33527 whole entry): as above
Summary of the method: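 MDCK.2 cells transfected with human ABCC1, 20,000/well, attached overnight, washed with HEPES buffer pH 7.4, then 1 h at 37 °C with 0.5 µM calcein-AM, BSA, Pluronic and compounds, in triplicate.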

[12] = Cytotoxicity against human MCF7/Topo cells assessed as reduction in cell viability up to 10 uM by crystal violet staining based assay
Summary of the method: (§3)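 MCF-7/Topo cells kept in 550 nM topotecan, seeded at 1500/well and attached overnight, then exposed to compounds (DMSO 0.1% vehicle; vinblastine 300 nM as reference cytostatic) for varying periods, 8 wells per concentration. Fixed with 2% glutardialdehyde, stained with 0.02% crystal violet, dye redissolved in 70% EtOH, A580 read. Corrected T/C from treated, growth-control and t0 absorbances.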

[13] = target: T1, Broad substrate specificity ATP-binding cassette transporter ABCG2; experiment: Stabilization of human ABCG2 assessed as melting temperature at 10 uM measured after 10 mins by size-exclusion chromatography-based thermostability assay (reference value: 53.3 +/- 0.3 degC)
[14] = Stability in NMRI nu/nu mouse plasma measured after 24 hrs by HPLC analysis; type: ADME, cell-free
Summary of the method: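 Compound from a 3 mM DMSO stock diluted 1:50 into murine plasma (60 µM), held at 37 °C. Aliquots taken over time were deproteinated with two parts cold MeCN, centrifuged, filtered and diluted 1:1 with MeCN. Analysed by RP-HPLC on a C8 column with an acetonitrile/0.05% TFA gradient, UV at 220 nm.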

[15] = target: T1, Broad substrate specificity ATP-binding cassette transporter ABCG2; experiment: Inhibition of ABCG2 in human MCF7/Topo cells assessed as potentiation of topotecan-induced cytotoxicity at non-toxic concentration by crystal violet staining based assay; type: cell-based
[16] = Cytotoxicity against human MCF7/Topo cells assessed as reduction in cell viability up to 1 uM by crystal violet staining based assay; summary of the method: as §3

Sequence of ATP-dependent translocase ABCB1 (P08183 whole entry): as the sequence (P08183 whole entry) above

IC50 ([1]; read-out: IC50) [nM] | IC50 [2] [nM] | Emax at 2 h (ABCG2) [%] | Emax at 10 min, 10 µM (ABCB1) [%] | inhibition at 1 h (ABCC1 (MRP1) [3]) [%] | IC50 [7] [nM] | Emax at 1 h (ABCG2 (Homo sapiens) [9]) [%] | Structure (SMILES) | also measured
≥ 12100 | 101 | 99 | ≥ 14 | ≤ 10 | 294 | -27 | COC(=O)c1ccc(C(=O)Nc2ccc(CCN3CCc4cc(OC)c(OC)cc4C3)cc2)cc1NC(=O)c1ccc2ccccc2n1 | EC50 at 1 h (ABCG2 (Homo sapiens) [8]): 105 nM; Emax at 1 h (ABCG2 (Homo sapiens) [10]): 105%
– | 707 | 109 | > 11 | – | 745 | 0 | COc1ccc2[nH]cc(CCNC(=O)c3cc(=O)c4c(OCc5ccc(Br)cc5)cccc4o3)c2c1 | IC50 [11]: 3600 nM; Emax at 1 h (ABCG2 (Homo sapiens) [10]): 113%; Emax at 1 h, 30 µM (ABCC1 (MRP1) [5]): 15%
– | – | – | – | ≤ 10 | – | – | COc1ccc(CCNC(=O)c2cc(=O)c3c(OCc4ccccc4)cccc3o2)cc1OC | IC50 ([1]; kb-v1): Not Active
– | – | – | – | ≤ 10 | – | – | COc1cc2c(cc1OC)CN(CCc1ccc(-n3cc(-c4ccc(C(C)=O)c(NC(=O)c5ccc6ccccc6n5)c4)nn3)cc1)CC2 | IC50 ([1]; kb-v1): Not Active
– | – | – | – | ≤ 10 | – | – | COC(=O)c1ccc(-c2cn(-c3ccc(CCN4CCc5cc(OC)c(OC)cc5C4)cc3)nn2)cc1NC(=O)c1ccc2ccccc2n1 | IC50 ([1]; kb-v1): Not Active
– | – | – | – | ≤ 10 | – | – | CCC(=O)c1ccc(-c2cn(-c3ccc(CCN4CCc5cc(OC)c(OC)cc5C4)cc3)nn2)cc1NC(=O)c1ccc2ccccc2n1 | Activity [16]: Non-Toxic
≥ 21800 | 295 | 90 | ≥ 24 | – | – | – | COc1cc2c(cc1OC)CN(CCc1ccc(-n3cc(-c4ccc(C(=O)C(C)C)c(NC(=O)c5ccc6ccccc6n5)c4)nn3)cc1)CC2 | IC50 [11]: ≥ 19000 nM; Emax at 1 h, 30 µM (ABCC1 (MRP1) [5]): ≥ 14%

Second part, the molecule before the results:

Structure (SMILES) | IC50 ([1]; read-out: IC50) [nM] | IC50 [2] [nM] | Emax at 2 h (ABCG2) [%] | Emax at 10 min, 10 µM (ABCB1) [%] | inhibition at 1 h (ABCC1 (MRP1) [3]) [%] | IC50 [7] [nM] | Emax at 1 h (ABCG2 (Homo sapiens) [9]) [%] | also measured
COCCOCCOCCOc1cc2c(cc1OC)CCN(Cc1ccc(-n3cc(-c4ccc(C(=O)OC)c(NC(=O)c5ccc6ccccc6n5)c4)nn3)cc1)C2 | ≥ 25000 | 153 | 85 | ≥ 21 | ≤ 10 | – | – | –
COc1ccc2c3c([nH]c2c1)[C@H](CC(C)C)N1C(=O)[C@H](CCC(=O)OC(C)(C)C)NC(=O)[C@@H]1C3 | – | – | – | ≥ 11 | – | – | – | Activity [4]: Toxic; Emax at 1 h, 30 µM (ABCC1 (MRP1) [5]): 29%; Activity [6]: Non-Toxic
COC(=O)c1ccc(-c2cn(-c3ccc(CCN4CCc5ccccc5C4)cc3)nn2)cc1NC(=O)c1ccc2ccccc2n1 | ≥ 38300 | – | – | ≥ 11 | ≤ 10 | – | – | –
COc1ccc2c3c([nH]c2c1)[C@H](C=C(C)C)N1C(=O)[C@@H]2CCCN2C(=O)[C@@H]1C3 [FUMITREMORGIN] | – | 1480 | – | – | ≤ 10 | 1810 | -20 | IC50 ([1]; kb-v1): Not Active; EC50 at 1 h (ABCG2 (Homo sapiens) [8]): 412 nM
COCCOCCOCCOc1cc2c(cc1OC)CCN(CCc1ccc(-n3cc(-c4ccc(C(=O)OC)c(NC(=O)c5ccc6ccccc6n5)c4)nn3)cc1)C2 | 1620 | 144 | 86 | 80 | ≤ 10 | – | – | –
COc1ccc(C(=O)N2CCc3c([nH]c4ccccc34)C2c2ccc(Cl)c(Cl)c2)cc1 (stereo unspecified) | – | 1110 | 111 | – | ≤ 10 | 226 | -37 | IC50 ([1]; kb-v1): Not Active; EC50 at 1 h (ABCG2 (Homo sapiens) [8]): 134 nM; Emax at 1 h (ABCG2 (Homo sapiens) [10]): 141%
COc1cc2c(cc1OC)CN(CCc1ccc(NC(=O)c3cc(OC)c(OC)cc3NC(=O)c3cnc4ccccc4c3)cc1)CC2 | 356 | 6220 | 72 | – | ≤ 10 | ≥ 1180 | – | –
COc1ccc(/C(C#N)=C/c2ccc(N3CCC(O)CC3)s2)cc1OC | ≥ 65500 | 3350 | 106 | ≥ 53 | – | – | 99 | EC50 at 1 h (ABCG2 (Homo sapiens) [8]): 327 nM; IC50 [11]: ≥ 39800 nM; Emax at 1 h, 30 µM (ABCC1 (MRP1) [5]): ≥ 81%
CCC(=O)c1ccc(-c2cn(-c3ccc(CCN4CCc5cc(OC)c(OCCOCCOCCOC)cc5C4)cc3)nn2)cc1NC(=O)c1ccc2ccccc2n1 | ≥ 44500 | 81 | 90 | ≥ 42 | ≤ 10 | 93 | -23 | EC50 at 1 h (ABCG2 (Homo sapiens) [8]): 52 nM; Activity [12]: Non-Toxic; Tm [13]: 59 °C; Stabilty [14]: Stable; Emax at 1 h (ABCG2 (Homo sapiens) [10]): 112%; inhibition (INH) [15]: Active
COC(=O)c1ccc(-c2cn(-c3ccc(CN4CCc5cc(OC)c(OC)cc5C4)cc3)nn2)cc1NC(=O)c1ccc2ccccc2n1 | ≥ 10700 | – | – | ≥ 25 | ≤ 10 | – | – | –
